Laboratory results as given in ChEMBL document CHEMBL1268843, “Synthesis, NMR characterization and divergent biological actions of 2'-hydroxy-ceramide/dihydroceramide stereoisomers in MCF7 cells” (Bioorg Med Chem, 2010).

What was measured:
MCF7 [1] = experiment: Metabolic stability in human MCF7 cells assessed as C14-ceramide levels at 20 uM after 24 hrs by LC-MS/MS analysis relative to control; assay type: ADME, cell-based; conditions: mcf7, 24 h
How it was run: (§1)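 MCF7 cells grown in parallel with proliferation sets, treated with compound in ethanol (<0.1%) for 24 h (or time course at 10 μM); Bligh & Dyer lipid extracts analysed by LC-MS/MS on triple quadrupole in positive-ion MRM; quantified against spiked-matrix calibration curves with internal standard, linear regression; levels normalized to phospholipid (pmol/nmol Pi), compared with control cells.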

MCF7 [2] = experiment: Metabolic stability in human MCF7 cells assessed as C16-ceramide levels at 20 uM after 24 hrs by LC-MS/MS analysis relative to control; assay type: ADME, cell-based; conditions: mcf7, 24 h; how it was run: as §1
MCF7 [3] = experiment: Metabolic stability in human MCF7 cells assessed as C18-ceramide levels at 20 uM after 24 hrs by LC-MS/MS analysis relative to control; assay type: ADME, cell-based; conditions: mcf7, 24 h; how it was run: as §1
MCF7 [4] = experiment: Metabolic stability in human MCF7 cells assessed as C24:1-ceramide levels at 20 uM after 24 hrs by LC-MS/MS analysis relative to control; assay type: ADME, cell-based; conditions: mcf7, 24 h; how it was run: as §1
MCF7 [5] = experiment: Antiproliferative activity against human MCF7 cells after 24 hrs by trypan blue exclusion assay; assay type: functional, cell-based; conditions: MCF7, 24 h
MCF7 [6] = experiment: Metabolic stability in human MCF7 cells assessed as C24-ceramide levels at 20 uM after 24 hrs by LC-MS/MS analysis relative to control; assay type: ADME, cell-based; conditions: mcf7, 24 h; how it was run: as §1
MCF7 [7] = experiment: Antiproliferative activity against human MCF7 cells assessed as inhibition of cell growth at 10 uM after 24 hrs by trypan blue exclusion assay; assay type: functional, cell-based
MCF7 [8] = experiment: Metabolic stability in human MCF7 cells assessed as cellular C16-dihydroceramide levels after 24 hrs by LC-MS/MS analysis; assay type: ADME, cell-based; conditions: mcf7, 24 h; how it was run: as §1
MCF7 [9] = experiment: Metabolic stability in human MCF7 cells assessed as cellular dihydrsphingosine levels at 40 uM after 24 hrs by LC-MS/MS analysis relative to control; assay type: ADME, cell-based; conditions: mcf7, 24 h; how it was run: as §1
MCF7 [10] = experiment: Metabolic stability in human MCF7 cells assessed as cellular dihydroceramide levels at 40 uM after 24 hrs by LC-MS/MS analysis; assay type: ADME, cell-based; conditions: mcf7, 24 h; how it was run: as §1
MCF7 [11] = experiment: Metabolic stability in human MCF7 cells assessed as cellular dihydroceramide levels at up to 10 uM after 24 hrs by LC-MS/MS analysis; assay type: ADME, cell-based; conditions: mcf7, 24 h; how it was run: as §1
MCF7 [12] = experiment: Metabolic stability in human MCF7 cells assessed as C14-ceramide levels at 10 uM after 24 hrs by LC-MS/MS analysis relative to control; assay type: ADME, cell-based; conditions: mcf7, 24 h; how it was run: as §1
MCF7 [13] = experiment: Metabolic stability in human MCF7 cells assessed as endogenous 2-OH-ceramide levels at 2.5 to 20 uM after 24 hrs by LC-MS/MS analysis; assay type: ADME, cell-based; conditions: mcf7, 24 h; how it was run: as §1
MCF7 [14] = experiment: Metabolic stability in human MCF7 cells assessed as cellular ceramide levels at 10 uM after up to 30 hrs by LC-MS/MS analysis; assay type: ADME, cell-based; conditions: mcf7, 30 h; how it was run: as §1
MCF7 [15] = experiment: Metabolic stability in human MCF7 cells assessed as C16-ceramide levels at 10 uM after 24 hrs by LC-MS/MS analysis relative to control; assay type: ADME, cell-based; conditions: mcf7, 24 h; how it was run: as §1
MCF7 [16] = experiment: Metabolic stability in human MCF7 cells assessed as ceramide species levels at up to 5 uM after 24 hrs by LC-MS/MS analysis; assay type: ADME, cell-based; conditions: mcf7, 24 h; how it was run: as §1
MCF7 [17] = experiment: Metabolic stability in human MCF7 cells assessed as endogenous sphingosine levels at 10 uM after 24 hrs by LC-MS/MS analysis; assay type: ADME, cell-based; conditions: mcf7, 24 h; how it was run: as §1
MCF7 [18] = experiment: Metabolic stability in human MCF7 cells assessed as C18-ceramide levels at 10 uM after 24 hrs by LC-MS/MS analysis relative to control; assay type: ADME, cell-based; conditions: mcf7, 24 h; how it was run: as §1
MCF7 [19] = experiment: Metabolic stability in human MCF7 cells assessed as cellular sphingosine levels at up to 25 uM after 24 hrs by LC-MS/MS analysis; assay type: ADME, cell-based; conditions: mcf7, 24 h; how it was run: as §1
MCF7 [20] = experiment: Metabolic stability in human MCF7 cells assessed as cellular ceramide levels at up to 25 uM after 24 hrs by LC-MS/MS analysis; assay type: ADME, cell-based; conditions: mcf7, 24 h; how it was run: as §1
MCF7 [21] = experiment: Metabolic stability in human MCF7 cells assessed as cellular dihydroceramide levels at up to 5 uM after 24 hrs by LC-MS/MS analysis; assay type: ADME, cell-based; conditions: mcf7, 24 h; how it was run: as §1

Row | Structure (SMILES) | fold change (FC) (MCF7 [1]) | fold change (FC) (MCF7 [2]) | fold change (FC) (MCF7 [3]) | fold change (FC) (MCF7 [4]) | IC50 (MCF7 [5]) | fold change (FC) (MCF7 [6]) | fold change (FC) (MCF7 [8]) | fold change (FC) (MCF7 [9]) | fold change (FC) (MCF7 [10]) | Stability (MCF7 [11]) | Stability (MCF7 [13]) | Stability (MCF7 [14]) | Stability (MCF7 [19]) | Stability (MCF7 [20]) | Stability (MCF7 [9]) | other results
1 | CCCCCCCCCCCCC/C=C/[C@@H](O)[C@H](CO)NC(=O)CCCCC | 40 | 20 | 80 | 5 | 12 µM | 0.2 |  |  |  |  |  |  |  |  |  | 
2 | CCCCCCCCCCCCCCC[C@@H](O)[C@H](CO)NC(=O)CCCCC |  |  |  |  | 38 µM |  | 13 | 5 | 7 | Stable |  |  |  |  |  | Stability (MCF7 [7]): Stable
3 | CCCCCCCCCCCCC/C=C/[C@@H](O)[C@H](CO)NC(=O)[C@H](O)CCCC |  |  |  |  |  |  |  |  |  |  | Stable | Stable | Stable | Stable |  | fold change (FC) (MCF7 [12]): 3; fold change (FC) (MCF7 [15]): 1.7; Stability (MCF7 [16]): Stable; Stability (MCF7 [17]): Stable; fold change (FC) (MCF7 [18]): 5
4 | CCCCCCCCCCCCC/C=C/[C@@H](O)[C@H](CO)NC(=O)[C@@H](O)CCCC | 20 | 7 | 30 | 4 |  | 2 |  |  |  |  | Stable | Stable | Stable | Stable |  | 
5 | CCCCCCCCCCCCCCC[C@@H](O)[C@H](CO)NC(=O)[C@@H](O)CCCC |  |  |  |  | 12 µM |  | 25 | 16 | 19 | Stable |  |  |  |  | Unstable | 
6 | CCCCCCCCCCCCCCC[C@@H](O)[C@H](CO)NC(=O)[C@H](O)CCCC |  |  |  |  | 8 µM |  |  |  |  | Stable |  |  |  |  | Stable | Stability (MCF7 [8]): Stable; Stability (MCF7 [21]): Stable
